{
  "source": "ChEMBL document CHEMBL5143719",
  "about": "“Cosolvent Sites-Based Discovery of Mycobacterium Tuberculosis Protein Kinase G Inhibitors” (J Med Chem, 2022)",
  "key": {"[1]": {"molecular_target": "T1, Serine/threonine-protein kinase PknG (Mycobacterium tuberculosis, UniProt P9WI73)", "T1 sequence (P9WI73 whole entry)": "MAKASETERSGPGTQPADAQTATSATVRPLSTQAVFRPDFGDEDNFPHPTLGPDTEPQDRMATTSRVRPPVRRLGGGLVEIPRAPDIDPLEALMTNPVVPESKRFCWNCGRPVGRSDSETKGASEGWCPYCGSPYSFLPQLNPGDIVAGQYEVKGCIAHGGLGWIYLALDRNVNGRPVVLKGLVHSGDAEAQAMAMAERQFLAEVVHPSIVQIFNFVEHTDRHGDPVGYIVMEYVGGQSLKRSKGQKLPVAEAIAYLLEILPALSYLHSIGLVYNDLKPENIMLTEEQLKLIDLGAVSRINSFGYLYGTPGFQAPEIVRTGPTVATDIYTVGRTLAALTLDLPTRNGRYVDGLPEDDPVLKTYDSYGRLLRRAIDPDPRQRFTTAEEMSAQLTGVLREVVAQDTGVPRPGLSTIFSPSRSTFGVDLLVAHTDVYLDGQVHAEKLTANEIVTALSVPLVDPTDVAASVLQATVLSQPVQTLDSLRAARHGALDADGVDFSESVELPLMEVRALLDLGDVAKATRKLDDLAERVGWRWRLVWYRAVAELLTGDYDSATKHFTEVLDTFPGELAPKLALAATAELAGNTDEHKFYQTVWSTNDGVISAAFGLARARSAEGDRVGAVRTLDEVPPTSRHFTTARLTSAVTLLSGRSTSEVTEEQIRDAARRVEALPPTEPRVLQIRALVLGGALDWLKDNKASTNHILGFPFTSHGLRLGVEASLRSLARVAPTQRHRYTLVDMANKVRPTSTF", "assay": "Binding affinity to full length Mycobacterium tuberculosis protein kinase G expressed in Escherichia coli BL21 assessed as dissociation constant at 21 degreeC by fluorescence spectroscopy based"}, "[2]": {"molecular_target": "Serine/threonine-protein kinase PknG (Mycobacterium tuberculosis) (UniProt P9WI73)", "sequence (P9WI73 whole entry)": "as above", "assay": "Inhibition of full length Mycobacterium tuberculosis protein kinase G at 40 uM using GarA as substrate in presence of ATP relative to control", "summary_of_the_method": "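End-point assay with full-length PknG 1 μM, GarA 25 μM and ATP 2 μM, in 25 mM Tris-HCl pH 7.4, 2 mM MnCl2 and 1–2% DMSO. Reactions ran 60 min at 37 °C, after which remaining ATP was read by Kinase-Glo Plus luminescence. Inhibition was referenced to no-compound (DMSO) and no-GarA controls. Duplicates.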"}, "[3]": {"test_system": "Mycobacterium tuberculosis", "assay": "Antimycobacterial activity against Mycobacterium tuberculosis H37Rv infected in human THP-1 cells assessed as reduction in intracellular survival at 1 to 10 uM measured after 24 to 48 hrs", "type": "functional, organism-based", "settings": "dose 1-10 µM, time 24-48 hrs", "summary_of_the_method": "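THP-1 monocytes were differentiated with 10 ng/mL PMA for 48 h and infected with Mtb H37Rv (MOI 10) for 2 h. Cells were washed and cultured without penicillin–streptomycin with compound at 1 and 10 μM for 24 and 48 h. Lysis was in 0.05% Triton X-100; serial dilutions were plated in quadruplicate on 7H10 OADC. CFU were counted after 3 weeks. Welch's ANOVA with Dunnett T3.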"}, "[4]": {"test_system": "THP-1", "assay": "Cytotoxicity against human THP1 cells assessed as reduction in cell viability at 1 to 10 uM measured for 3 to 48 hrs by trypan blue assay", "type": "toxicity, cell-based", "settings": "thp-1, 10 µM, dose lower 1 µM, time lower 3 hrs, dose upper 10 µM, time upper 48 hrs", "summary_of_the_method": "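PMA-differentiated THP-1 macrophages were exposed to compound at 1 and 10 μM for 3, 5, 24 and 48 h. Viability was scored by trypan blue exclusion, in triplicate, as percent of untreated control cells.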"}, "[5]": {"molecular_target": "T1, Serine/threonine-protein kinase PknG", "assay": "Inhibition of full length Mycobacterium tuberculosis protein kinase G using His-tagged GarA as substrate in presence of [gamma32P] ATP measured after 12 to 24 hrs by radiometric kinase assay"}},
  "note": "Calls of active or inactive are those of the source. The rule behind the calls is not given here.",
  "data": [
    {"compound": "NC(=O)c1c(N)c(C(=O)c2ccc(Br)cc2)n2ccccc12", "values": [
      {"measurement": "Kd", "setting": "[1]", "result": 1300, "unit": "nM"}
    ]},
    {"compound": "NC(=O)c1c(N)c(C(=O)c2ccccc2)n2ccccc12", "values": [
      {"measurement": "Kd", "setting": "[1]", "result": 1800, "unit": "nM"}
    ]},
    {"compound": "CS(=O)(=O)Nc1ccc(-c2cc(-c3ccccc3)cc(C(N)=O)c2N)cc1", "values": [
      {"measurement": "inhibition", "setting": "[2]", "result": 50, "unit": "%"}
    ]},
    {"compound": "CCN1CCCC1CNC(=O)Nc1sc2c(c1C(N)=O)CCCC2", "note": "(configuration not stated)", "values": [
      {"measurement": "Activity", "setting": "[3]", "result": "Active"}
    ]},
    {"compound": "CCOc1ccc(C(=O)c2c(N)c(C(N)=O)c3ccccn23)cc1", "values": [
      {"measurement": "Kd", "setting": "[1]", "result": 13000, "unit": "nM"}
    ]},
    {"compound": "NC(=O)c1c(NC(=O)NCC2CCCO2)sc2c1CCCC2", "note": "(configuration not stated)", "values": [
      {"measurement": "Activity", "setting": "[3]", "result": "Active"}
    ]},
    {"compound": "CC(C)c1ccc(C(=O)c2c(N)c(C(N)=O)c3ccccn23)cc1", "values": [
      {"measurement": "Activity", "setting": "[3]", "result": "Active"},
      {"measurement": "Activity", "setting": "[4]", "result": "Non-Toxic"}
    ]},
    {"compound": "NC(=O)c1c(N)c(C(=O)c2ccc(F)cc2)n2ccccc12", "values": [
      {"measurement": "Activity", "setting": "[3]", "result": "Active"},
      {"measurement": "Activity", "setting": "[4]", "result": "Non-Toxic"}
    ]},
    {"compound": "NC(=O)c1c(NC(=O)C2CC2)sc2c1CCCC2", "values": [
      {"measurement": "IC50", "setting": "[5]", "result": 900, "unit": "nM"},
      {"measurement": "Activity", "setting": "[3]", "result": "Active"}
    ]}
  ]
}
